Results pooled from the literature.
Lines come from different studies, so protocols differ.
Target: 5-hydroxytryptamine receptor 7 (HTR7, Homo sapiens, UniProt P34969)
Tested at: 10 µM

Compound	observed	method	inhibition [%]
CC(C)(C)OC(=O)N1CCCC1CNC1CCC(c2cc(F)ccc2F)(S(=O)(=O)c2ccc(Cl)cc2)CC1 (stereo not drawn)	cell-free assay	–	70.7
CCCNc1nc2ccccc2n1Cc1ccc(Cl)cc1	ligand displacement	–	13.5
Oc1cccc(Nc2nc(-c3ccc(F)cc3F)cs2)c1	ligand displacement	radioligand	-31.9
C[C@@H](c1cccc(C#N)c1)n1cc(Cl)cc(C(N)=O)c1=N	ligand displacement	–	4.17
COc1cc(NC(C)=O)c(Cl)cc1C(=O)Nc1nccs1	ligand displacement	radioligand	-7.7
COc1cc2c3c(c1OC)-c1cc4c(cc1CC3N(C)CC2c1ccccc1)OCO4 (stereo not drawn)	ligand displacement	radioligand	< 50
N#Cc1cc(Cn2c(N3CCCC3)nc3ccccc32)ccc1F	ligand displacement	–	-11.2
COc1cc2c3c(c1OC)-c1cc4c(cc1CC3N(C)CC2)OCO4 (racemic)	ligand displacement	radioligand	96.7
CCN(CC)c1ccc(C2Nc3ccc(C(=O)c4ccccc4)cc3NC3=C2C(=O)CC(C)(C)C3)cc1 (stereo not drawn)	ligand displacement	radioligand	4
